Measurements pooled from the literature.
Lines come from different studies, so protocols differ.
Observed: cell growth or viability

Compound | cell line | assay | conditions | measurement | value
CO[C@]12C[C@@H](COC(=O)c3cncc(Br)c3)CN(C)[C@@H]1Cc1cn(C)c3cccc2c13 | C6661 | MTT | 48 h | IC50 | 82.6 µM
C=CC(=O)NC1CCN(c2ncc3ncnc(Nc4ccc(Oc5ccc6c(c5)ncn6C)c(C)c4)c3n2)CC1 | SW1573 | – | – | EC50 | 0.079 µM
Cc1noc2c1-c1ccccc1C(c1ccc(Cl)cc1)=N[C@H]2CC(N)=O | KG-1 | ATP luminescence | 72 h | IC50 | 0.52 µM
C=CC(=O)N1CCN(c2nc(=O)n(-c3c(C)ccnc3C(C)C)c3nc(-c4c(O)cccc4F)c(F)cc23)[C@@H](C)C1 | NCI-H1573 | ATP luminescence | – | IC50 | > 10 µM
COc1cc2nc(N3CCN(C(=O)C4COc5ccccc5O4)CC3)nc(N)c2cc1OC (stereo not drawn) | C6661 | MTT | 48 h | IC50 | 54.3 µM
C=CC(=O)c1cccnc1Nc1cccc(C(F)(F)F)c1 | NCI-H23 | SRB | 48 h | GI50 | 14.2 µM
C=C(F)C(=O)N1CCN(c2nc(OC[C@@H]3CCCN3C)nc3c2CCN(c2cccc4cccc(Cl)c24)C3)C[C@@H]1CC#N | NCI-H23 | ATP luminescence | 3D culture | IC50 | 0.0113 µM
O=C(O)c1ccccc1Nc1cccc(C(F)(F)F)c1 | NCI-H23 | SRB | 48 h | GI50 | > 30 µM
Cc1c(C(=O)O)ccc2c3n(nc12)[C@@H]1[C@H](C3)N(CC2CC2)[C@@]2(C(=O)Nc3cc(Cl)ccc32)[C@H]1c1cccc(Cl)c1F | Rh18 | resazurin | – | GI50 | 0.005 µM
